Laboratory results: PubChem BioAssay AID488976 (Southern Research Specialized Biocontainment Screening …, 2010)
Calls of active or inactive are those of the source.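 Rule for the calls: active = cell viability under 70% at any tested concentration, a measure not printed in our tables; inactive = the rest.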

What follows are compounds tested on HEp-2 viability, ATP luminescence (assay: HEp-2 cell cytotoxicity, dose response, cytotoxicity control for RSV inhibitor project, ATP luminescence, purified and synthesized compounds (AID 488976)).
Method in brief: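 Material: HEp-2 cells without virus | Medium: DMEM/F12 | Doses: 8-point twofold dilution series, 50 to 0.39 µM final, 0.5% DMSO | Incubation: Six-day compound exposure of cells at 37 °C | Detection: Luminescent CellTiter-Glo signal | Measure: % viability versus median cell-only signal, CC50 via 4-parameter fit | Controls: Cell-only wells without compound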

Compound | CC50
Cc1ccc(NC(=O)[C@@H]2CCCN2S(=O)(=O)c2cccc3cccnc23)c(C)c1 | 38.9 µM
Cc1ccc(NC(=O)CNS(=O)(=O)c2cccc3cccnc23)c(C)c1 | > 50 µM (inactive)
CSc1ncccc1C(=O)Nc1nc(C(C)(C)C)cs1 | 28.7 µM
Cc1ccc(NC(=O)C2CCCN2Cc2cccc3cccnc23)c(C)c1 (configuration not stated) | 13.3 µM
Cc1ccc(NC(=O)C2CCCN2S(C)(=O)=O)c(C)c1 (configuration not stated) | > 50 µM (inactive)
Cc1ccc(NC(=O)C2CCCN2S(=O)(=O)c2cccc3cccnc23)c(C)c1 (configuration not stated) | 40.5 µM
O=C(Nc1ccc(C(F)(F)F)cc1[N+](=O)[O-])O[C@H]1[C@H](Cc2ccccc2)NS(=O)(=O)[C@H]2C[C@@H]3C=C[C@]12O3 | 22.1 µM
Cc1ccc(NC(=O)C2CCCN2S(=O)(=O)c2ccccc2)c(C)c1 (configuration not stated) | > 50 µM (inactive)
Cc1ccc(NC(=O)C2CCCN2S(=O)(=O)c2cccc3ccccc23)c(C)c1 (configuration not stated) | 17.8 µM
Cc1ccc(NC(=O)C2CCCN2C(=O)c2ccccc2)c(C)c1 (configuration not stated) | > 50 µM (inactive)
Cc1ccc(NC(=O)C2CCCN2S(=O)(=O)c2ccc3ncccc3c2)c(C)c1 (configuration not stated) | > 50 µM (inactive)
Cc1ccc(NC(=O)[C@H]2CCCN2S(=O)(=O)c2cccc3cccnc23)c(C)c1 | 38 µM
Cc1ccc(NC(=O)C2CCCN2C(=O)c2cccc3cccnc23)c(C)c1 (configuration not stated) | > 50 µM (inactive)
Cc1ccc(NC(=O)C2CCCN2S(=O)(=O)c2cccc3cnccc23)c(C)c1 (configuration not stated) | > 50 µM (inactive)
CSc1ncccc1C(=O)Nc1nc(C)cs1 | > 50 µM (inactive)
Cc1ccc(NC(=O)C(C)NS(=O)(=O)c2cccc3cccnc23)c(C)c1 (configuration not stated) | > 50 µM (inactive)
Cc1csc(NC(=O)c2cccnc2)n1 | > 50 µM (inactive)
